Key:
[1] = molecular target: Substance-P receptor (Cavia porcellus) (UniProt P30547); test: In vivo binding affinity towards Tachykinin receptor 1 after oral administration in presence of agonist ASMSP in guinea pig pulmonary tissue in lung plasma extravation assay; assay type: organism-based
How it was run: (§1)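 Guinea pig lung plasma extravasation model. Antagonist dosed orally; NK1-selective agonist ASMSP challenge 2 h postdose. Single ED50 calculated from dose response in three to six animals per dose over 4–5 dose levels, doses staggered across several days.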

[2] = Bioavailability in rat (dose 1-10 uM/kg i.v.); assay type: ADME, organism-based; conditions: in vivo, iv
How it was run: (§2)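 Compound given to rat (n = 3) or dog (n = 1) by iv bolus at 1–10 μmol/kg, or orally at 10–100 μmol/kg, as a solution in 75% poly(ethylene glycol) 400 in normal saline.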

[3] = molecular target: T1, Neuromedin-K receptor (Homo sapiens, UniProt P29371); test: Inhibition of binding of [125I]MPNI to human Tachykinin receptor 3 (NK3) expressed in mouse erythroleukemia cells; assay type: cell-based
T1 sequence (P29371 whole entry): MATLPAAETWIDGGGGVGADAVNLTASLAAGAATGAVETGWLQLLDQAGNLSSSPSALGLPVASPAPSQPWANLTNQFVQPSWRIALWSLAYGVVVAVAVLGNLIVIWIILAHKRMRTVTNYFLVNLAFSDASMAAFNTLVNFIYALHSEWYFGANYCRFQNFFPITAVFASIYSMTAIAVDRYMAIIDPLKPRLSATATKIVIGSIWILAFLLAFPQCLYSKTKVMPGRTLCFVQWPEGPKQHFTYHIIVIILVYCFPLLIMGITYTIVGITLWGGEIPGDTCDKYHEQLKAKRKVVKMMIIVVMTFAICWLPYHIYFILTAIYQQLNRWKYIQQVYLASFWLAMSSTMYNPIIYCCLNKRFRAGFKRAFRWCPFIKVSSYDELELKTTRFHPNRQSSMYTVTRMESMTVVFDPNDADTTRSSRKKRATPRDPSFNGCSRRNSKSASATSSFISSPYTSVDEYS

[4] = Bioavailability in dog (dose 1-10 uM/kg i.v.); assay type: ADME, organism-based, Canis lupus familiaris; conditions: in vivo, iv; how it was run: as §2
[5] = molecular target: T2, Substance-K receptor (Cavia porcellus) (UniProt Q64077); test: In vivo binding affinity towards Tachykinin receptor 2 (NK2) after oral administration in presence of agonist BANK in guinea pig pulmonary tissue in pulmonary mechanics assay
T2 sequence (whole entry): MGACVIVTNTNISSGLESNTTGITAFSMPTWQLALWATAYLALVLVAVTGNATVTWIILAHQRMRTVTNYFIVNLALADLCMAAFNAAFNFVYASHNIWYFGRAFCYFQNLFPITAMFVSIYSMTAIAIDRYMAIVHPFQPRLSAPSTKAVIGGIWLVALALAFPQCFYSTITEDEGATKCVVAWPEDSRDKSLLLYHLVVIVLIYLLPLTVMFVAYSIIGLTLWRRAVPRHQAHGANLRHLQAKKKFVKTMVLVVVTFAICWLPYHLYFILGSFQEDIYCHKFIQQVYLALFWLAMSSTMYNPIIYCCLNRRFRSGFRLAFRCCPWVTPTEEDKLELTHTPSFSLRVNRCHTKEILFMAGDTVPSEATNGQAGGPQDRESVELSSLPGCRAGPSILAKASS

[6] = molecular target: Substance-P receptor (Homo sapiens, UniProt P25103); test: Inhibition of binding of [3H]SP to Tachykinin receptor 1 of human tachykinin receptor expressed in mouse erythroleukemia cells; assay type: cell-based
Sequence of Substance-P receptor (P25103 whole entry): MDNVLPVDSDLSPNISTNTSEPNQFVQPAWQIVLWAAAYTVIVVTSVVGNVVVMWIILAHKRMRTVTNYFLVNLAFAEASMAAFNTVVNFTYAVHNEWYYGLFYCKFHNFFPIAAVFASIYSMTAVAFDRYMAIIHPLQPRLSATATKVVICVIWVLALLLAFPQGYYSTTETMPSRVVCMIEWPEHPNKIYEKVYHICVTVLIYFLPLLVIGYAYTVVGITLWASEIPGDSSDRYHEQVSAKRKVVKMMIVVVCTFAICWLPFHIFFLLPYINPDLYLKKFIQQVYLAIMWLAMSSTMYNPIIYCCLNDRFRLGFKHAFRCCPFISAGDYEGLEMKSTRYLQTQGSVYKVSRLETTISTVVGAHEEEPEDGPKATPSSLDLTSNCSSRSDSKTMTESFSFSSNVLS

[7] = molecular target: T3, Substance-K receptor (Oryctolagus cuniculus) (UniProt P79218); test: Tested for the binding affinity towards tachykinin receptor 2 (NK2) in rabbit pulmonary artery tissue
T3 sequence (whole entry): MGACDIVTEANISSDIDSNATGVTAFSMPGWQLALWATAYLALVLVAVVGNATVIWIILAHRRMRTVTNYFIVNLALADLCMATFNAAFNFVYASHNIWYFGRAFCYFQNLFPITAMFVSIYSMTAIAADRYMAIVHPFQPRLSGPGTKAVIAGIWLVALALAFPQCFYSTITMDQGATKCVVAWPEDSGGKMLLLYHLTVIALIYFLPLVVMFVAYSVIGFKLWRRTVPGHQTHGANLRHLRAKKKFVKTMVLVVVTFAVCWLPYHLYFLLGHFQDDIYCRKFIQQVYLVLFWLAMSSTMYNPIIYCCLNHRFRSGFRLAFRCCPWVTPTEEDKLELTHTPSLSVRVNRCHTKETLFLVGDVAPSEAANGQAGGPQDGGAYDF

[8] = molecular target: T4, Substance-K receptor (Homo sapiens, UniProt P21452); test: Inhibition of binding of [3H]NKA to human Tachykinin receptor 2 (NK2) in mouse erythroleukemia cells
T4 sequence (P21452 whole entry): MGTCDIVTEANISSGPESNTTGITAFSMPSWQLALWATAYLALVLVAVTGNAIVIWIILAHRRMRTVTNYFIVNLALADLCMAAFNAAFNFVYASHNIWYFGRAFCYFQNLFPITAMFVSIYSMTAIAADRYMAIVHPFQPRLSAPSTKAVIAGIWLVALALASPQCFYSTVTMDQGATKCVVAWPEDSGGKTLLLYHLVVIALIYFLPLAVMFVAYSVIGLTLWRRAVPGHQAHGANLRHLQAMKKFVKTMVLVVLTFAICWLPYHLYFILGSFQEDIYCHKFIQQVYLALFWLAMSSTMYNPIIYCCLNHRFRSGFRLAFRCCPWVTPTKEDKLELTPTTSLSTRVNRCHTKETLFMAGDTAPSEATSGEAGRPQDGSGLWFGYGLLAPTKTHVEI

[9] = molecular target: Substance-P receptor (Cavia porcellus) (UniProt P30547); test: In vivo potency as dose ratio (ED50 ratio for Tachykinin receptor 1 in presence and absence of antagonist) in guinea pig PMM after oral administration at a dose 30 uM/Kg
[10] = molecular target: T2, Substance-K receptor (Cavia porcellus); test: In vivo potency as dose ratio (ED50 ratio for Tachykinin receptor 2 (NK2) in presence and absence of antagonist) in guinea pig PMM after oral administration at a dose 30 uM/Kg
[11] = molecular target: Substance-P receptor (Cavia porcellus) (UniProt P30547); test: In vivo potency as dose ratio (ED50 ratio for Tachykinin receptor 1 in presence and absence of antagonist) in guinea pig PMM after intravenous administration at a dose 10 uM/Kg
[12] = molecular target: T2, Substance-K receptor (Cavia porcellus); test: In vivo potency as dose ratio (ED50 ratio for Tachykinin receptor 2 (NK2) in presence and absence of antagonist) in guinea pig PMM after intravenous administration at a dose 10 uM/Kg
[13] = molecular target: T4, Substance-K receptor; test: Inhibition of binding of [3H]NKA to human Tachykinin receptor 2 (NK2) expressed in mouse erythroleukemia cells; assay type: cell-based
[14] = molecular target: T2, Substance-K receptor (Cavia porcellus); test: In vivo binding affinity towards Tachykinin receptor 2 (NK2) receptor after oral administration in presence of agonist BANK in guinea pig pulmonary tissue in pulmonary mechanics assay
[15] = tested on: Substance-P receptor (Oryctolagus cuniculus); test: Tested for the binding affinity towards tachykinin receptor 1 (NK1) in rabbit pulmonary artery tissue
[16] = molecular target: T2, Substance-K receptor (Cavia porcellus); test: Effective dose concentration required for In vivo binding affinity towards Tachykinin receptor 2 (NK2) receptor after oral administration in presence of agonist BANK in guinea pig pulmonary tissue in pulmonary mechanics assay
[17] = molecular target: Substance-P receptor (Cavia porcellus) (UniProt P30547); test: Effective dose concentration required for In vivo binding affinity towards Tachykinin receptor 1 after oral administration in presence of agonist ASMSP in guinea pig pulmonary tissue in lung plasma extravation assay; assay type: organism-based; how it was run: as §1

Sequence of Substance-P receptor (Cavia porcellus) (P30547 whole entry): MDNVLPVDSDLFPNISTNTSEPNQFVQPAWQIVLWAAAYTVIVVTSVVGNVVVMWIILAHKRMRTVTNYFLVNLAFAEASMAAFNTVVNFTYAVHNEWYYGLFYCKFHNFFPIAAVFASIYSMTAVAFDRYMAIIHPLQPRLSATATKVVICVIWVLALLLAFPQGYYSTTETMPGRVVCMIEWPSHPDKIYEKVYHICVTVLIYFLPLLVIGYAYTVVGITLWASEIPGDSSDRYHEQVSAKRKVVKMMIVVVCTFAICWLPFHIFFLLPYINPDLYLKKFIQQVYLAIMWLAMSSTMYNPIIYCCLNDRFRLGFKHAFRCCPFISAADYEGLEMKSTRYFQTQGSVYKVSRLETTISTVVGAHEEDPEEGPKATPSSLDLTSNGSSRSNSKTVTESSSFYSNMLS

| Structure (SMILES) | ED50 [1] | bioavailability [2] | Ki [3] | bioavailability [4] | ED50 [5] | Ki [6] | pKB [7] | Ki [8] | dose ratio [9] | dose ratio [10] | dose ratio [11] | dose ratio [12] | Ki [13] | ED50 [14] | pKB [15] | ED50 [16] | ED50 [17] |
| --- | --- | --- | --- | --- | --- | --- | --- | --- | --- | --- | --- | --- | --- | --- | --- | --- | --- |
| COc1ccc(C2CCN(CC[C@H](CN(C)C(=O)c3cc(C#N)cc4ccccc34)c3ccc(Cl)c(Cl)c3)CC2)c([S@+](C)[O-])c1 | 1 µmol/kg | 7% | 39 nM | 18% | 3 µmol/kg | 0.14 nM | 8.7 | 0.34 nM | – | – | – | – | – | – | – | – | – |
| CNC(=O)C1(N2CCCCC2=O)CCN(CC[C@H](CN(C)C(=O)c2c(OC)c(C#N)cc3ccccc23)c2ccc(Cl)c(Cl)c2)CC1 | 0.5 µmol/kg | – | 9.4 nM | – | – | 0.27 nM | 8.2 | – | 50 | 49 | 384 | 155 | 35 nM | 9.3 µmol/kg | 8.7 | – | – |
| CN(C[C@@H](CCN1CCC(c2ccccc2[S@+](C)[O-])CC1)c1ccc(Cl)c(Cl)c1)C(=O)c1cc(C#N)cc2ccccc12 | – | 9% | – | 18% | – | 0.12 nM | 8.26 | – | – | – | – | – | 0.64 nM | – | – | 13 µmol/kg | 0.6 µmol/kg |

Source: ChEMBL document CHEMBL1135768, “Design, synthesis, and SAR of tachykinin antagonists: modulation of balance in NK(1)/NK(2) receptor antagonist activity” (J Med Chem, 2002)
